Reference: ChEMBL document CHEMBL3217465, “Development of a phosphatase-resistant, L-tyrosine derived LPA1/LPA3 dual antagonist” (Medchemcomm, 2011)
The source made the active and inactive calls. The calls are words filed in the database; no cut-off is given here.

Columns and labels:
[1] = biological target: Lysophosphatidic acid receptor 1 (Homo sapiens, UniProt Q92633); test: Competitive antagonist activity at human LPA1 receptor overexpressed in CHO cells assessed as inhibition of LPA-induced [35S]GTPgammaS binding by liquid scintillation counting; assay type: functional, cell-based
Lysophosphatidic acid receptor 1, sequence (Q92633 whole entry): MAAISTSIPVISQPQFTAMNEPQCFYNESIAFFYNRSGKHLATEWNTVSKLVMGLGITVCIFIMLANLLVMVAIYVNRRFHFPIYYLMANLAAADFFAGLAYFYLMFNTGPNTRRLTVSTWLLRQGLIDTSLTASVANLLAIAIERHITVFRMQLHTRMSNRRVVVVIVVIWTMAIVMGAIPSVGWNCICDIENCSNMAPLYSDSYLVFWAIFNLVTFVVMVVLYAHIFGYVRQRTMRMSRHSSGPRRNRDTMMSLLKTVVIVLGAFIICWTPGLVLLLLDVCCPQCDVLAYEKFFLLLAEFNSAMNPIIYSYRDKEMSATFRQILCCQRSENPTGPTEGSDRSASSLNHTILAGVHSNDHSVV
How it was run: (§1)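 GTP[γ-³⁵S] binding was measured in membrane fractions containing hLPA1 or hLPA3 from over-expressing CHO cells. LPA concentration-effect curves were run at increasing antagonist concentrations, and Schild analysis was derived from these curves.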

[2] = biological target: T1, Lysophosphatidic acid receptor 3 (Homo sapiens, UniProt Q9UBY5); test: (§2) Competitive antagonist activity at N-terminal 3XHA-tagged human LPA3 receptor overexpressed in CHO cells assessed as inhibition of LPA-induced [35S]GTPgammaS binding by liquid scintillation counting; assay type: functional, cell-based; how it was run: as §1
T1 sequence (Q9UBY5 whole entry): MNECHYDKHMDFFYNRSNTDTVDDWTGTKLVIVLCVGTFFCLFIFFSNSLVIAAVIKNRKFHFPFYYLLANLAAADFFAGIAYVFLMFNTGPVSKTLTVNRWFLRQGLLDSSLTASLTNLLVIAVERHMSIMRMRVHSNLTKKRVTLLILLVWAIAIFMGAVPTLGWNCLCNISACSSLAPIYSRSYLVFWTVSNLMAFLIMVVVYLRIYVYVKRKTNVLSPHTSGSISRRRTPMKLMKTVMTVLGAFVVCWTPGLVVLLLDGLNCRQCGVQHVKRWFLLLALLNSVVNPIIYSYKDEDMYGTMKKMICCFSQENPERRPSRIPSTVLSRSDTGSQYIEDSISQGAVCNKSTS

[3] = biological target: T2, Lysophosphatidic acid receptor 3 (Homo sapiens) (UniProt Q9UBY5); test: as §2; assay type: functional, cell-based; how it was run: as §1
T2 sequence (whole entry): T1 sequence (Q9UBY5 whole entry)

A-431 = test: Antagonist activity at LPA receptor in human A431 cells assessed as inhibition of LPA-induced intracellular calcium mobilization at 10 uM by Fluo-3 AM-staining based FLIPR assay; assay type: cell-based
How it was run: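 A431 human epithelial carcinoma cells, which express LPA1–3 receptor mRNAs, were tested with the test compound at a single concentration of 10 μM against a single concentration of 1-oleoyl LPA. The read-out was inhibition of LPA-induced intracellular calcium release.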

[4] = biological target: Lysophosphatidic acid receptor 1/lysophosphatidic acid receptor 3 (Rattus norvegicus, UniProt Q8K5E0+P61794); test: Antagonist activity at LPAR1/LPAR3 in rat glioma C62B cells assessed as inhibition of LPA-induced reduction in isoproterenol-stimulated [3H]cAMP accumulation by liquid scintillation counting; assay type: functional, cell-based
How it was run: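 C62B cells were grown to confluence and labelled with [³H]adenine for 1 h to label ATP pools. They were then stimulated for 2 min with isoproterenol (10 μM), with or without 18:1 LPA (100 nM), and with or without antagonist. Antagonist was given at increasing concentrations to obtain dose-response curves of the block of LPA inhibition of cAMP accumulation.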

[5] = biological target: T3, Lysophosphatidic acid receptor 3 (Rattus norvegicus) (UniProt Q8K5E0); test: Antagonist activity at LPAR3 in rat glioma C62B cells assessed as inhibition of LPA3 agonist-induced reduction in isoproterenol-stimulated [3H]cAMP accumulation by liquid scintillation counting; assay type: functional, cell-based
T3 sequence (whole entry): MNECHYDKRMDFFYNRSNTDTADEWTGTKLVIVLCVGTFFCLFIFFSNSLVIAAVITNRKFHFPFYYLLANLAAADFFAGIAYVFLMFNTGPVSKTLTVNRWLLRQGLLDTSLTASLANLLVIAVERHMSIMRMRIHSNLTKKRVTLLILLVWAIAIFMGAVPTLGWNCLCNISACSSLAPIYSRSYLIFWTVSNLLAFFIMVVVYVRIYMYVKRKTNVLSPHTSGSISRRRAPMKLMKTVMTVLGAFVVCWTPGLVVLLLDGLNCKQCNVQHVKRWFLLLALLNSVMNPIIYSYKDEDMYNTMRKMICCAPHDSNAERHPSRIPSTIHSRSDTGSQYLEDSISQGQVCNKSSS

[6] = Half life in Wistar rat at 20 mg/kg, iv by LC-MS/MS analysis; assay type: ADME, organism-based; set-up: dose 20 mg/kg, route intravenous; conditions: in vivo
[7] = biological target: Lysophosphatidic acid receptor 2 (Homo sapiens) (UniProt Q9HBW0); test: Antagonist activity at LPAR2 receptor (unknown origin) assessed as inhibition of LPA-induced [35S]GTPgammaS binding by liquid scintillation counting; assay type: functional
Lysophosphatidic acid receptor 2 (Homo sapiens), sequence (Q9HBW0 whole entry): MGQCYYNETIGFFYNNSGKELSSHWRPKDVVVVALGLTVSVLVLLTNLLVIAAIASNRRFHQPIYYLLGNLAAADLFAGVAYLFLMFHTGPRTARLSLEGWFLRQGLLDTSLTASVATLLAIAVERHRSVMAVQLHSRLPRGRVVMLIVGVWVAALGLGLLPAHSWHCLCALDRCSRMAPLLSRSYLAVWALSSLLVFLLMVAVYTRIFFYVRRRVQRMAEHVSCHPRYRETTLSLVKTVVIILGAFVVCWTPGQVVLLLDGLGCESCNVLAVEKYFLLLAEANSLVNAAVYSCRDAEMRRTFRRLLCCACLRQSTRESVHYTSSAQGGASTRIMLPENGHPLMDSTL

Compound: CCCCCCCCCCCCCCCCCC(=O)N[C@@H](COP(=O)(O)O)Cc1ccc(OCc2cc(OCC(F)(F)F)ccn2)cc1
- Ki [1]: 84 nM
- Ki [2]: 48 nM

Compound: Cc1noc(-c2ccc(CSCCC(=O)O)cc2)c1NC(=O)OC(C)c1ccccc1Cl (stereo not given)
- inhibition [1]: Active
- inhibition [3]: Active

Compound: CCCCCCCCCCCCCCCC(=O)N[C@@H](/C=C/P(=O)(O)O)Cc1ccc(OCc2cc(OCC(F)(F)F)ccn2)cc1
- inhibition (A-431): Active
- Ki [1]: 143 nM
- inhibition [1]: Dose-dependent effect
- inhibition [3]: Dose-dependent effect
- Ki [2]: 512 nM
- Ki [4]: 11 nM
- inhibition [5]: Dose-dependent effect
- half-life [6]: 1.5 h
- inhibition [7]: inactive

Compound: CCCCCCCCCCCCCCCC(=O)N[C@H](Cc1ccc(OCc2cc(OCC(F)(F)F)ccn2)cc1)CC(F)P(=O)(O)O (stereo not given in full)
- inhibition (A-431): Active

Compound: CCCCCCCCCCCCCCCC(=O)N[C@@H](/C=C(\F)P(=O)(O)O)Cc1ccc(OCc2cc(OCC(F)(F)F)ccn2)cc1
- inhibition (A-431): Active
